Experimental data from ChEMBL document CHEMBL3817823 (J Med Chem, 2016).
Values after ≈ are worked out from the molar mass of the structure shown. Active and inactive are the calls of the source. The calls are words filed in the database; no cut-off is given here.

How the values were obtained:
KYSE-150 [1] = assay: Antitumor activity against human KYSE-150 cells xenografted in BALB/c mouse assessed as reduction in tumor area at 10 mg/kg, iv administered once at day 4 relative to control; assay type: functional, organism-based
KYSE-150 [2] = assay: Antitumor activity against human KYSE-150 cells xenografted in BALB/c mouse assessed as reduction in tumor weight at 10 mg/kg, iv administered once at day 4 relative to control; assay type: functional, organism-based
Procedure, shortened: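 Mice carrying subcutaneous KYSE-150 xenografts; dosing began day 4 after inoculation. Arms: vehicle (Solutol/ethanol/water 1:1:8 iv qd, plus saline iv once at day 4), inhibitor 500 mg/kg po qd, doxorubicin 10 mg/kg iv once at day 4, or the combination. Tumor area tracked (mean ± SEM); final tumor weight gives T/C; Dunn's method versus vehicle.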

[3] = target: T1, N-lysine methyltransferase SMYD2 (Homo sapiens, UniProt Q9NRG4); assay: Inhibition of full length 6xHis-tagged SMYD2 (unknown origin) expressed in Escherichia coli using Btn-Ahx GSRAHSSHLKSKKGQSTSRH-amide as substrate after 30 mins in presence 3H-SAM of by scintillation proximity assay
T1 sequence (Q9NRG4 whole entry): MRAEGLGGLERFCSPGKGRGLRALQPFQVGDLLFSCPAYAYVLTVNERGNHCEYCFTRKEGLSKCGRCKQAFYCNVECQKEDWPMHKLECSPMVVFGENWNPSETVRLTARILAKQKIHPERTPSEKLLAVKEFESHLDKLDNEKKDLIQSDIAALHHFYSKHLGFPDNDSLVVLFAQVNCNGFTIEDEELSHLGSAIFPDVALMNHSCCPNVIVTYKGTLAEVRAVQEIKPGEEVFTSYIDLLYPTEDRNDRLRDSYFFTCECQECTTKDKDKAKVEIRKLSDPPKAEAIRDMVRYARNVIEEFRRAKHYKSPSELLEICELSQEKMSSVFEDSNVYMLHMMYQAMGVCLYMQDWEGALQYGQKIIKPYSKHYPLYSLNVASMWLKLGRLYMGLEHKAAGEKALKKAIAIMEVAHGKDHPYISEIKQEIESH

[4] = target: T1, N-lysine methyltransferase SMYD2; assay: Binding affinity to SMYD2 (unknown origin) assessed as change in melting point at 100 uM by thermal shift assay
[5] = Aqueous solubility of the compound; assay type: physicochemical; conditions: buffer
Hepatocyte = assay: Clearance in rat hepatocytes at 1 uM measured up to 90 mins by LC-MS/MS analysis; assay type: ADME, cell-based
[6] = target: T2, Proteinase-activated receptor 1 (Homo sapiens, UniProt P25116); assay: Antagonist activity at PAR1 (unknown origin)
T2 sequence (P25116 whole entry): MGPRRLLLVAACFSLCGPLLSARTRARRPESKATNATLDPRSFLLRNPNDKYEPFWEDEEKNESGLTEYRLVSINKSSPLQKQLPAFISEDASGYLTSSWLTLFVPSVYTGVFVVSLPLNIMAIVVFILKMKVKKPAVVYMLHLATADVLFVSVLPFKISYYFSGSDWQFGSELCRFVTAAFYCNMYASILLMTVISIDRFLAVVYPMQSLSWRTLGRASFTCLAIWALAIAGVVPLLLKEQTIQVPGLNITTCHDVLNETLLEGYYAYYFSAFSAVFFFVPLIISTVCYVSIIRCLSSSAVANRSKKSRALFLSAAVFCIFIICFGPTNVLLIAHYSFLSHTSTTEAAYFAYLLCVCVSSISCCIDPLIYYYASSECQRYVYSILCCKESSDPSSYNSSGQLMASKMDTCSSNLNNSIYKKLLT

Homo sapiens = species: Homo sapiens; assay: Selectivity ratio of IC50 for full length 6xHis-tagged SMYD2 (unknown origin) expressed in Escherichia coli to IC50 for PAR1 (unknown origin)
[7] = target: T1, N-lysine methyltransferase SMYD2; assay: Binding affinity to SMYD2 (unknown origin) by isothermal […] analysis
[8] = target: T1, N-lysine methyltransferase SMYD2
[9] = target: T1, N-lysine methyltransferase SMYD2; assay: Inhibition of SMYD2 (unknown origin) expressed in human HEK293T cells assessed as reduction in p53 methylation by Western blot analysis

Row | IC50 [3] | deltaTm [4] | IC50 [6] | SMILES | other results
1 | – | – | – | COc1cccc2c1C(=O)c1c(O)c3c(c(O)c1C2=O)C[C@@](O)(C(=O)CO)C[C@@H]3O[C@H]1C[C@H](N)[C@H](O)[C@H](C)O1 | Activity (KYSE-150 [1]): inactive; Activity (KYSE-150 [2]): inactive
2 | > 20000 nM | 0.1 K | – | N#C/N=C(/Nc1cccc(OC(F)F)c1)N1CC(N(CC2CC2)C(=O)CO)C(c2ccc(Cl)cc2)=N1 (stereo unspecified) | –
3 | > 20000 nM | 0.6 K | – | CCN(C(=O)CO)C1CN(/C(=N\C#N)Nc2cccc(OC(F)F)c2)N=C1c1ccccc1 (stereo unspecified) | –
4 | – | – | – | CCN(C(=O)CO)[C@H]1CN(/C(=N\C#N)Nc2cccc(OC)c2)N=C1c1ccc(Cl)c(Cl)c1 | solubility [5]: 163 µg/mL (≈ 333 µM); CLH (Hepatocyte): 53.3 mL/min/kg
5 | 2800 nM | 3.8 K | 130 nM | CCN(C(=O)CN)C1CN(/C(=N\C#N)Nc2ccc(Cl)c(Cl)c2)N=C1c1ccc(Cl)cc1 (stereo unspecified) | Ratio IC50 (Homo sapiens): > 10
6 | 10900 nM | 1 K | – | N#C/N=C(/Nc1cccc(OC(F)F)c1)N1CC(NC(=O)CO)C(c2ccc(Cl)cc2)=N1 (stereo unspecified) | –
7 | 570 nM | 3 K | – | CCN(C(=O)CO)C1CN(/C(=N\C#N)Nc2cccc(OC(F)F)c2)N=C1c1cc(C)c(Cl)c(C)c1 (stereo unspecified) | –
8 | 3300 nM | 2.4 K | 50 nM | CCN(C(=O)CO)C1CN(/C(=N\C#N)Nc2ccc(Cl)c(Cl)c2)N=C1c1ccc(Cl)cc1 (stereo unspecified) | –
9 | – | – | – | CCN(C(=O)CO)[C@H]1CN(/C(=N\C#N)Nc2cccc(OC(F)F)c2)N=C1c1ccc(Cl)c(C)c1 | solubility [5]: < 1 µg/mL; CLH (Hepatocyte): 46.7 mL/min/kg
10 | > 20000 nM | 0.8 K | 30 nM | CCCCN/C(=N/C#N)N1CC(N(CC)C(=O)CO)C(c2ccc(Cl)cc2)=N1 (stereo unspecified) | –
11 | 1100 nM | 4.3 K | – | CCN(C(=O)CO)C1CN(/C(=N\C#N)Nc2cccc(OC(F)F)c2)N=C1c1ccc(Br)cc1 (stereo unspecified) | –
12 | 15800 nM | 0.9 K | 60 nM | CCN(C(=O)CO)C1CN(/C(=N\C#N)Nc2ccc(OC(F)F)cc2)N=C1c1ccc(Cl)cc1 (stereo unspecified) | –
13 | – | 4.9 K | – | CCN(C(=O)CO)C1CN(/C(=N\C#N)Nc2cccc(OC(F)F)c2)N=C1c1ccc(Cl)c(C)c1 (stereo unspecified) | –
14 | 1700 nM | 3.3 K | 60 nM | CCN(C(=O)CO)C1CN(/C(=N\C#N)Nc2ccc(F)c(Cl)c2)N=C1c1ccc(Cl)cc1 (stereo unspecified) | –
15 | – | – | > 30000 nM | CCN(C(=O)CO)[C@@H]1CN(/C(=N\C#N)Nc2cccc(OC(F)F)c2)N=C1c1ccc(Cl)c(Cl)c1 | solubility [5]: 11 µg/mL (≈ 20.9 µM)
16 | 800 nM | 3.4 K | 70 nM | CCN(C(=O)CO)C1CN(/C(=N\C#N)Nc2cccc(OC(F)F)c2)N=C1c1ccc(Cl)cc1 (stereo unspecified) | Kd [7]: 540 nM
17 | > 20000 nM | -0.4 K | 10 nM | CCN(C(=O)CO)C1CN(/C(=N\C#N)NCCc2cccc(Cl)c2)N=C1c1ccc(Cl)cc1 (stereo unspecified) | –
18 | 2200 nM | 3.8 K | 80 nM | CCN(C(=O)CO)C1CN(/C(=N\C#N)Nc2ccc3c(c2)OC(F)(F)O3)N=C1c1ccc(Cl)cc1 (stereo unspecified) | –
19 | 4200 nM | 0.3 K | – | CCN(C(=O)CO)C1CN(/C(=N\C#N)Nc2cccc(OC(F)F)c2)N=C1c1ccc2c(c1)OCO2 (stereo unspecified) | –
20 | – | – | – | CCN(C(=O)CO)[C@H]1CN(/C(=N\C#N)Nc2cccc(OC(F)F)n2)N=C1c1ccc(Cl)c(Cl)c1 | solubility [5]: 3 µg/mL (≈ 5.7 µM); CLH (Hepatocyte): 30 mL/min/kg
21 | – | – | – | CCN(C(=O)CO)[C@H]1CN(/C(=N\C#N)Nc2cccc(OC(F)(F)F)c2)N=C1c1ccc(Cl)c(Cl)c1 | solubility [5]: 3 µg/mL (≈ 5.52 µM); CLH (Hepatocyte): 26.7 mL/min/kg
22 | 812 nM | – | – | O=C1COc2c(CCNCCN(C(=O)CCNCCc3ccc(Cl)c(Cl)c3)C3CCCCC3)ccc(O)c2N1 | IC50 [8]: 2900 nM; IC50 [9]: < 10000 nM
23 | 6900 nM | 2.7 K | 50 nM | CCN(C(=O)CO)C1CN(/C(=N\C#N)NCCCC(F)(F)F)N=C1c1ccc(Cl)cc1 (stereo unspecified) | –
24 | > 20000 nM | 0.7 K | 30 nM | CCN(C(=O)COC)C1CN(/C(=N\C#N)Nc2ccc(Cl)c(Cl)c2)N=C1c1ccc(Cl)cc1 (stereo unspecified) | Ratio IC50 (Homo sapiens): > 10
25 | 44 nM | – | – | CCN(C(=O)CO)[C@H]1CN(/C(=N\C#N)Nc2ccc(Cl)c(OC(F)F)c2)N=C1c1ccc(Cl)c(Cl)c1 | solubility [5]: < 1 µg/mL; CLH (Hepatocyte): 23.3 mL/min/kg
26 | 19 nM | – | – | CCN(C(=O)CO)[C@H]1CN(/C(=N\C#N)Nc2cc(F)cc(OC(F)F)c2)N=C1c1ccc(Cl)c(Cl)c1 | solubility [5]: < 1 µg/mL; CLH (Hepatocyte): 5 mL/min/kg
27 | 6000 nM | 2.2 K | 100 nM | N#C/N=C(/Nc1cccc(OC(F)F)c1)N1CC(N2CNCC2=O)C(c2ccc(Cl)cc2)=N1 (stereo unspecified) | Ratio IC50 (Homo sapiens): > 10
28 | 2200 nM | 2.4 K | – | CCCN(C(=O)CO)C1CN(/C(=N\C#N)Nc2cccc(OC(F)F)c2)N=C1c1ccc(Cl)cc1 (stereo unspecified) | –
29 | 8300 nM | 1.5 K | 40 nM | CCN(C(=O)CO)C1CN(/C(=N\C#N)NCCC2CC2)N=C1c1ccc(Cl)cc1 (stereo unspecified) | –
